In ChEMBL document CHEMBL1153560, “In vitro activities of doripenem and six comparator drugs against 423 aerobic and anaerobic bacterial isolates from infected diabetic foot wounds” (2008):
≈ marks a conversion by molar mass, not a printed value.

Experiments:
Assay type in all cases: functional
Bacteroides stercoris [1] = test: Antibacterial activity against Bacteroides stercoris isolated from patient with diabetic foot infection assessed as percent resistant isolates after 44 to 48 hrs by agar dilution method
Method in brief: (§1)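 Agar dilution per CLSI M11-A7. Twofold drug dilutions made on the test day and added to molten agar. Replicator-applied inoculum of 10^5 CFU/spot. Drug-free control plates inoculated before and after each drug set. Incubation at 37°C for 44 to 48 h, anaerobic chamber. MIC taken as the lowest concentration giving no growth or a marked change in growth versus controls.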

Phocaeicola vulgatus = test: Antibacterial activity against Bacteroides vulgatus isolated from patient with diabetic foot infection assessed as percent resistant isolates after 44 to 48 hrs by agar dilution method; method in brief: as §1
Parabacteroides merdae = test: Antibacterial activity against Parabacteroides merdae isolated from patient with diabetic foot infection after 44 to 48 hrs by agar dilution method
Method in brief: (§2)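 CLSI M11-A7 agar dilution: serial twofold drug dilutions made on the test day and added to molten agar. Spots of 10^5 CFU were applied by replicator, with drug-free control plates inoculated before and after each set. Incubation was 44 to 48 h at 37°C in an anaerobic chamber. MIC was the lowest concentration giving no growth or a marked change in growth versus controls.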

Finegoldia magna = test: Antibacterial activity against Finegoldia magna isolated from patient with diabetic foot infection assessed as percent resistant isolates after 44 to 48 hrs by agar dilution method; method in brief: as §1
[2] = test system: Staphylococcus lugdunensis; test: Antibacterial activity against Staphylococcus lugdunensis isolated from patient with diabetic foot infection after 18 to 24 hrs by broth microdilution method
Method in brief: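 Subcultured on Trypticase soy blood agar, then broth microdilution in cation-adjusted Mueller-Hinton broth. Trays were made in-house with serial twofold drug dilutions and stored at −70°C. Inoculum was colonies from overnight growth, final approximately 5 × 10^5 CFU/ml. MIC was read after 18 to 24 h at 37°C. QC strains: S. aureus ATCC 29213 and E. coli ATCC 25922.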

Bacteroides stercoris [3] = test: Antibacterial activity against Bacteroides stercoris isolated from patient with diabetic foot infection after 44 to 48 hrs by agar dilution method; method in brief: as §2
Corynebacterium simulans = test: Antibacterial activity against Corynebacterium simulans isolated from patient with diabetic foot infection after 48 hrs by broth microdilution method
Method in brief: (§3)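 Isolates were subcultured on Trypticase soy blood agar. Broth microdilution used cation-adjusted Mueller-Hinton broth with lysed horse blood, in-house trays of twofold drug dilutions stored at −70°C. Colonies from overnight growth gave a final inoculum of about 5 × 10^5 CFU/ml. Trays were read after 18 to 24 h at 37°C, up to 48 h for some strains.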

[Clostridium] innocuum = Antibacterial activity against Clostridium innocuum isolated from patient with diabetic foot infection assessed as percent resistant isolates after 44 to 48 hrs by agar dilution method; method in brief: as §1
[4] = test system: Staphylococcus epidermidis; test: Antibacterial activity against Staphylococcus epidermidis isolated from patient with diabetic foot infection after 18 to 24 hrs by broth microdilution method
Method in brief: (§4)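 Isolates were subcultured on Trypticase soy blood agar and tested by broth microdilution in cation-adjusted Mueller-Hinton broth. In-house trays of twofold drug dilutions were stored at −70°C. Overnight colonies gave a final inoculum of about 5 × 10^5 CFU/ml. Plates were read after 18 to 24 h at 37°C.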

Proteus vulgaris [5] = test: Antibacterial activity against Proteus vulgaris isolated from patient with diabetic foot infection after 18 to 24 hrs by broth microdilution method; method in brief: as §4
[6] = test system: Corynebacterium aurimucosum; test: Antibacterial activity against Corynebacterium aurimucosum isolated from patient with diabetic foot infection after 48 hrs by broth microdilution method; method in brief: as §3
[7] = test system: Parabacteroides distasonis; test: Antibacterial activity against Parabacteroides distasonis isolated from patient with diabetic foot infection after 44 to 48 hrs by agar dilution method; method in brief: as §2
[8] = test system: Bacteroides thetaiotaomicron; test: Antibacterial activity against Bacteroides thetaiotaomicron isolated from patient with diabetic foot infection after 44 to 48 hrs by agar dilution method; method in brief: as §2
[9] = test system: Clostridium malenominatum; test: Antibacterial activity against Clostridium malenominatum isolated from patient with diabetic foot infection after 44 to 48 hrs by agar dilution method; method in brief: as §2
[10] = test system: Clostridium malenominatum; test: Antibacterial activity against Clostridium malenominatum isolated from patient with diabetic foot infection assessed as percent resistant isolates after 44 to 48 hrs by agar dilution method; method in brief: as §1
[11] = test system: Enterocloster clostridioformis; test: Antibacterial activity against Clostridium clostridioforme isolated from patient with diabetic foot infection assessed as percent resistant isolates after 44 to 48 hrs by agar dilution method; method in brief: as §1
[12] = test system: Staphylococcus haemolyticus; test: Antibacterial activity against Staphylococcus haemolyticus isolated from patient with diabetic foot infection assessed as percent resistant isolates after 18 to 24 hrs by broth microdilution method
Clostridium cadaveris = test: Antibacterial activity against Clostridium cadaveris isolated from patient with diabetic foot infection assessed as percent resistant isolates after 44 to 48 hrs by agar dilution method; method in brief: as §1
Corynebacterium xerosis = test: Antibacterial activity against Corynebacterium xerosis isolated from patient with diabetic foot infection assessed as percent resistant isolates after 48 hrs by broth microdilution method
Method in brief: (§5)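 Isolates subcultured on Trypticase soy blood agar. Broth microdilution in cation-adjusted Mueller-Hinton broth with lysed horse blood, using in-house twofold dilution trays stored at −70°C. Inoculum from overnight colonies at about 5 × 10^5 CFU/ml final. Read after 18 to 24 h at 37°C, up to 48 h for some Corynebacterium strains.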

[13] = test system: Parabacteroides distasonis; test: Antibacterial activity against Parabacteroides distasonis isolated from patient with diabetic foot infection assessed as percent resistant isolates after 44 to 48 hrs by agar dilution method; method in brief: as §1
Anaerococcus tetradius = test: Antibacterial activity against Anaerococcus tetradius isolated from patient with diabetic foot infection assessed as percent resistant isolates after 44 to 48 hrs by agar dilution method; method in brief: as §1
Corynebacterium accolens = test: Antibacterial activity against Corynebacterium accolens isolated from patient with diabetic foot infection assessed as percent resistant isolates after 48 hrs by broth microdilution method; method in brief: as §5
Bacteroides ovatus = test: Antibacterial activity against Bacteroides ovatus isolated from patient with diabetic foot infection assessed as percent resistant isolates after 44 to 48 hrs by agar dilution method; method in brief: as §1
Klebsiella oxytoca = test: Antibacterial activity against Klebsiella oxytoca isolated from patient with diabetic foot infection after 18 to 24 hrs by broth microdilution method; method in brief: as §4
Corynebacterium striatum = test: Antibacterial activity against Corynebacterium striatum isolated from patient with diabetic foot infection assessed as percent resistant isolates after 48 hrs by broth microdilution method; method in brief: as §5
[14] = test system: Enterocloster clostridioformis; test: Antibacterial activity against Clostridium clostridioforme isolated from patient with diabetic foot infection after 44 to 48 hrs by agar dilution method; method in brief: as §2
Proteus vulgaris [15] = test: Antibacterial activity against Proteus vulgaris isolated from patient with diabetic foot infection assessed as percent resistant isolates after 18 to 24 hrs by broth microdilution method
Method in brief: (§6)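 Aerobes subcultured on Trypticase soy blood agar, then broth microdilution in cation-adjusted Mueller-Hinton broth. Trays prepared in-house with twofold dilutions and stored at −70°C. Overnight colonies suspended to about 5 × 10^5 CFU/ml final. Read after 18 to 24 h at 37°C. QC strains included S. aureus ATCC 29213 and E. coli ATCC 25922.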

Enterobacter cloacae = test: Antibacterial activity against Enterobacter cloacae isolated from patient with diabetic foot infection assessed as percent resistant isolates after 18 to 24 hrs by broth microdilution method; method in brief: as §6

Structure (SMILES) | Activity (Bacteroides stercoris [1]) [%] | Activity (Phocaeicola vulgatus) [%] | MIC50 (Parabacteroides merdae) [µg/mL] | MIC90 (Parabacteroides merdae) [µg/mL] | Activity (Finegoldia magna) [%] | MIC50 [2] [µg/mL] | MIC90 [2] [µg/mL] | MIC50 (Bacteroides stercoris [3]) [µg/mL] | MIC90 (Bacteroides stercoris [3]) [µg/mL] | MIC50 (Corynebacterium simulans) [µg/mL] | MIC90 (Corynebacterium simulans) [µg/mL] | Activity ([Clostridium] innocuum) [%] | MIC50 [4] [µg/mL] | MIC90 [4] [µg/mL] | MIC50 (Proteus vulgaris [5]) [µg/mL] | MIC90 (Proteus vulgaris [5]) [µg/mL] | MIC50 [6] [µg/mL] | MIC90 [6] [µg/mL] | MIC50 [7] [µg/mL] | MIC90 [7] [µg/mL] | also measured
C[C@@H](O)[C@H]1C(=O)N2C(C(=O)O)=C(S[C@@H]3CN[C@H](C(=O)N(C)C)C3)[C@H](C)[C@H]12 [MEROPENEM] | 0 | 0 | 0.25 (≈ 0.652 µM) | 1 (≈ 2.61 µM) | 0 | 0.25 (≈ 0.652 µM) | 0.5 (≈ 1.3 µM) | 0.25 (≈ 0.652 µM) | 1 (≈ 2.61 µM) | 0.125 (≈ 0.326 µM) | 0.25 (≈ 0.652 µM) | 0 | 1 (≈ 2.61 µM) | 4 (≈ 10.4 µM) | 0.06 (≈ 0.156 µM) | 0.125 (≈ 0.326 µM) | 1 (≈ 2.61 µM) | 16 (≈ 41.7 µM) | 0.25 (≈ 0.652 µM) | 1 (≈ 2.61 µM) | MIC50 [8]: 0.25 µg/mL (≈ 0.652 µM); MIC90 [8]: 1 µg/mL (≈ 2.61 µM); MIC50 [9]: 0.06 µg/mL (≈ 0.156 µM); MIC90 [9]: 1 µg/mL (≈ 2.61 µM); Activity [10]: 0%; Activity [11]: 0%; Activity [12]: 73%; Activity (Clostridium cadaveris): 0%; Activity (Corynebacterium xerosis): 0%; Activity [13]: 0%; Activity (Anaerococcus tetradius): 0%; Activity (Corynebacterium accolens): 0%; Activity (Bacteroides ovatus): 0%; MIC50 (Klebsiella oxytoca): 0.03 µg/mL (≈ 0.0782 µM); MIC90 (Klebsiella oxytoca): 0.06 µg/mL (≈ 0.156 µM); Activity (Corynebacterium striatum): 0%; MIC50 [14]: 0.06 µg/mL (≈ 0.156 µM); MIC90 [14]: 1 µg/mL (≈ 2.61 µM); Activity (Proteus vulgaris [15]): 0%; Activity (Enterobacter cloacae): 0%
C[C@@H](O)[C@H]1C(=O)N2C(C(=O)O)=C(SCCNC=N)C[C@H]12 [IMIPENEM ANHYDROUS] | 0 | 0 | 0.5 (≈ 1.67 µM) | 1 (≈ 3.34 µM) | 0 | 0.03 (≈ 0.1 µM) | 0.06 (≈ 0.2 µM) | 0.5 (≈ 1.67 µM) | 1 (≈ 3.34 µM) | 0.03 (≈ 0.1 µM) | 0.125 (≈ 0.418 µM) | 0 | 0.125 (≈ 0.418 µM) | 0.5 (≈ 1.67 µM) | 0.5 (≈ 1.67 µM) | 4 (≈ 13.4 µM) | 0.25 (≈ 0.835 µM) | 32 (≈ 107 µM) | 0.5 (≈ 1.67 µM) | 1 (≈ 3.34 µM) | MIC50 [8]: 0.5 µg/mL (≈ 1.67 µM); MIC90 [8]: 1 µg/mL (≈ 3.34 µM); MIC50 [9]: 0.25 µg/mL (≈ 0.835 µM); MIC90 [9]: 2 µg/mL (≈ 6.68 µM); Activity [10]: 0%; Activity [11]: 0%; Activity [12]: 73%; Activity (Clostridium cadaveris): 0%; Activity (Corynebacterium xerosis): 0%; Activity [13]: 0%; Activity (Anaerococcus tetradius): 0%; Activity (Corynebacterium accolens): 0%; Activity (Bacteroides ovatus): 0%; MIC50 (Klebsiella oxytoca): 0.25 µg/mL (≈ 0.835 µM); MIC90 (Klebsiella oxytoca): 1 µg/mL (≈ 3.34 µM); Activity (Corynebacterium striatum): 0%; MIC50 [14]: 0.25 µg/mL (≈ 0.835 µM); MIC90 [14]: 2 µg/mL (≈ 6.68 µM); Activity (Proteus vulgaris [15]): 0%; Activity (Enterobacter cloacae): 0%
